# Compound activity as filed in PubChem BioAssay.
# Lipid droplet: hepatic lipid droplet formation modulation; inhibition, % at 6.5 µM; hit rate 0.4% among 240,000; AML12 mouse hepatocytes, oleate lipid droplets, BODIPY imaging;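 active means lipid droplet intensity inhibited by at least 50%, with more than 500 cells counted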
#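 Assay system: AML12 hepatocytes (mouse); Probe or stimulus: oleic acid at 100 µM to induce lipid droplet formation; Dosing: compound at 6.5 µM only; Schedule: compound with oleate, overnight; Detection: fluorescence imaging, 20x objective, two fields per well; Measure: % inhibition of lipid droplet signal.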
# CHOP inhibitor: blocks CHOP induction under ER stress. AID 2732. inhibition, % at 10 µM. CHO-K1 CHOP-promoter luciferase, tunicamycin-induced, 15-18 h. hit rate 3.8% among 220,000;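 active means compounds that reduced the stress-induced luciferase reporter signal by more than about 70% of percent inhibition, limit read from the data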;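 further: 0% = tunicamycin plus vehicle and 100% = wells without tunicamycin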
# UPR CHOP act: activators of apoptotic arm of unfolded protein response (CHOP); CHO-CHOP luciferase reporter, UPR activation, luminescence; percent of tunicamycin response over DMSO baseline; hit rate 0.34% among 330,000; activation, % at 10 µM;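 active means at 10 µM dose, activation of 40% or more, normalized to positive control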;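 further: 100% = tunicamycin at 10 µg/mL and 0% = DMSO alone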
#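 Test system: CHO CHOP reporter cells. Input: 500 CHO-CHOP cells per well. Medium: F12 with 10% FBS. Technique: luciferase luminescence. Measure: percent activation relative to tunicamycin control. Dosing: 10 µM compound, 0.5% DMSO. Timing: 16-18 h cell attachment, then 6 h compound exposure, 37 °C.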
# ANO1 activ: activates or potentiates the mouse TMEM16A chloride channel. Q8BHY3. HEK293 TMEM16A/YFP-H148Q/I152L, iodide quench fluorescence; hits give low values. B-score at 10 µM. hit rate 0.3% among 340,000. AID 623877;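 active means fluorescence-ratio B-score plate-corrected deviation score at least 3 library SD below zero, with starting fluorescence score within 5 deviations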;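 further: channel opened by trigger with iodide after compound preincubation; score built on the fluorescence ratio of max minus min over baseline; more negative score means more quench and so TMEM16A activation or potentiation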
# Target sequence (Q8BHY3 whole entry, looked up): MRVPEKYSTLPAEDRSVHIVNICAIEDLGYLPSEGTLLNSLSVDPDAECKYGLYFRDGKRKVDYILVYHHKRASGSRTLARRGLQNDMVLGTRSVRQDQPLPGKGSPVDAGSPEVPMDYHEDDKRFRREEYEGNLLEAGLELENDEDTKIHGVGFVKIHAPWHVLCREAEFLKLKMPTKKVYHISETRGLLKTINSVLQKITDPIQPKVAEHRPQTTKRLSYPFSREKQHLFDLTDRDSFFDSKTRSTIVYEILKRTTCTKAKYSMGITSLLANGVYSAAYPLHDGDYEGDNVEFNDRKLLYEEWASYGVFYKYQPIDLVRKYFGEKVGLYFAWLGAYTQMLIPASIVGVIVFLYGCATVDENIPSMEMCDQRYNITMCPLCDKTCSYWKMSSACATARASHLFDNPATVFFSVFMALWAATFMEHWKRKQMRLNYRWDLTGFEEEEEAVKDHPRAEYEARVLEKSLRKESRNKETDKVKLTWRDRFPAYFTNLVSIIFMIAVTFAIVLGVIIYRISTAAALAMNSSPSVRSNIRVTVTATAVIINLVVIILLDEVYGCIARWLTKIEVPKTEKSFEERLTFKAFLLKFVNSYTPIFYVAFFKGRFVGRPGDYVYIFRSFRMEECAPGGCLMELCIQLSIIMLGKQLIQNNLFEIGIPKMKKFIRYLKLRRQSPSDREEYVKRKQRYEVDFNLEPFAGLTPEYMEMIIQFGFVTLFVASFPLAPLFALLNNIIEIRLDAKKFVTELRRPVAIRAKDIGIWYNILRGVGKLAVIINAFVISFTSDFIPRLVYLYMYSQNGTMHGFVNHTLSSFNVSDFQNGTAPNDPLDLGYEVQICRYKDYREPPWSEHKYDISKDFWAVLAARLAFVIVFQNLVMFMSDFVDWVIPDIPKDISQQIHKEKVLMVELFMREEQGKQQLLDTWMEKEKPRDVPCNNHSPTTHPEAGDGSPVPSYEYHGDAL
# UPR XBP1 act: adaptive UPR (XBP1) activation; CHO-XBP1 luciferase reporter, IRE1-XBP1 UPR activation, luminescence; percent of tunicamycin response, DMSO as zero; activation, % at 20 µM; hit rate 0.33% among 330,000; AID 463104;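 active means versus positive control, 20 µM dose yields 30% or more activation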;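 further: 100% = tunicamycin at 10 µg/mL and 0% = DMSO only wells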
#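 Material: CHO cell line with stable XBP1 luciferase reporter; schedule: 16-18 h cell attachment at 37 °C, then 6 h compound exposure; signal: glow luminescence from Steady-Glo reagent; medium: serum-containing F12 medium, 10% FBS; benchmarks: tunicamycin 10 µg/mL and vehicle-only wells; read-out: percent activation relative to tunicamycin reference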
# ANO1 block: mouse TMEM16A channel inhibition, primary screen | hit rate 1.2% among 310,000 | normalized B-score (activity score, 25-100; higher = stronger inhibition) at 10 µM | Q8BHY3 | HEK293 TMEM16A/YFP iodide influx fluorescence, ionomycin;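 active means ratio plate-corrected score three or more library SD toward inhibition, starting fluorescence score within five deviations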;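 further: score derived from kinetic fluorescence span divided by baseline fluorescence per well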
# The depositor's hits bear a star; i = inactive; / = no result shown. An excerpt weighted towards active compounds, which were near 4.2% of everything screened.
SMILES,Lipid droplet,CHOP inhibitor,UPR CHOP act,ANO1 activ,UPR XBP1 act,ANO1 block
O=[N+]([O-])c1ccc(-c2cnc(SCc3ccccc3Cl)[nH]2)cc1,/,36,4,i,2,100*
CN(CC(=O)Nc1ccc(F)cc1)C(=O)CCc1ccccc1,-2,/,-2,i,-3,i
COC(=O)c1ccc(N2CCCCC2)c(NC(=O)c2ccco2)c1,-10,/,1,i,1,i
CCOC(=O)N1CCN(C(=O)COC(=O)c2oc3ccc(OC)cc3c2C)CC1,-12,/,3,i,0,i
Cc1[nH]n(-c2ccccc2)c(=O)c1N=Nc1ccccc1,54*,95*,2,i,-2,i
CCOc1ccc(Cl)cc1/C=N/O,/,30,-2,i,-2,i
CC(C)(C)c1ccc(Oc2ccc(N)cn2)cc1,-10,88*,-5,i,-3,i
Cc1ccc(NC(=O)c2ccccc2NS(=O)(=O)c2ccc(Cl)s2)cc1S(=O)(=O)N1CCOCC1,-21,15,1,i,-2,25*
COc1ccc(CCN(C)C(=O)c2cc(=O)c3ccccc3o2)cc1OC,1,/,1,i,-1,i
CC1(C)Cc2c(c(N3CCOCC3)nc3sc4c(=O)[nH]cnc4c23)CS1,/,12,-2,i,5,i
C=CCn1c(Sc2ncc([N+](=O)[O-])s2)n[nH]c1=O,0,49,-9,i,-10,i
CCc1cc2cc(C)c(C)cc2nc1SCC(=O)Nc1cc(C)on1,7,89*,1,i,1,i
O=C1C[C@H]2[C@H](CO)[C@@H](OC(=O)c3ccc(-c4ccccc4)cc3)C[C@H]2O1,0,-24,5,i,4,25*
O=S(=O)(N/N=C/c1ccc(F)cc1)c1ccccc1,-2,25,-2,i,-5,25*
COc1ccc(/C=N/n2nnnc2N)c(OC)c1,12,/,2,/,-2,i
CCOc1cc(/C=N/NC(N)=O)cc(Br)c1OCc1ccccc1F,-8,68,4,i,2,i
CCCC(=O)c1ccc(N2CCN(C(=O)c3cccs3)CC2)c(F)c1,-7,/,3,/,0,i
Cc1cccc(/C=N/n2c(-c3cc(-c4ccccc4)n[nH]3)n[nH]c2=S)c1,19,75*,5,-6.6*,0,i
Cc1cccc(C)c1NC(=O)COC(=O)[C@@H]1CCCN1C(=O)c1cccs1,/,/,3,i,-1,/
CCCC(=O)Nc1ccccc1-c1nnn(CC(=O)Nc2ccc(OCC)cc2)n1,9,80*,-1,i,-2,i
CC[C@H](C)Cc1cn([C@@H](CCCCNC(=O)OC(C)(C)C)C(=O)NCCCCCCCCCCC(=O)N2CCN(C(=O)OC(C)(C)C)CC2)nn1,/,/,6,i,-1,i
Cc1ccc(NC(=O)CCSc2nnnn2-c2ccc3c(c2)OCO3)cc1C,3,73*,-1,i,0,i
O=C1C(Cl)=C(N2CCCCC2)C(=O)N1Cc1ccccc1,-3,96*,-1,i,-2,i
CCOC(=O)c1ccc(N=C2SC(C(=O)NC)CC(=O)N2Cc2ccc(F)cc2)cc1 (stereo not given),-10,28,0,i,-2,i
O=C1c2cccc3cccc(c23)C(=O)N1CC1CCN(CC(O)COc2ccc3ccccc3c2)CC1 (stereo not given),/,/,0,i,2,i
Cc1ccc(N(C)S(=O)(=O)c2cccc(C(=O)NCC(c3cccs3)N3CCOCC3)c2)cc1 (stereo not given),/,/,3,i,-2,i
CC1CCCN(S(=O)(=O)c2ccc(S(=O)(=O)N3CCC4(CC3)OCCO4)cc2)C1 (stereo not given),-2,1,1,i,-1,i
C=CCSc1nc2ccsc2c(=O)n1-c1cccnc1,10,-9,4,i,0,i
CC(C(=O)Nc1ccccc1)N(C)CCOc1ccc(Br)cc1 (stereo not given),1,84*,-2,i,2,i
